For data set [1], the system named is five pathogenic bacterial strains, including three Gram‐positive and two Gram‐negative strains. The data set is described as follows: Antimicrobial assay. The format is cell-based. The note with it: read-out: MIC against all pathogenic bacterial strains tested. The method in brief: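 Broth microdilution MIC of a recombinant test peptide (RP-HPLC purified, >95%). E. coli ATCC 12014, S. aureus ATCC 25923, P. acnes ATCC 6919, P. gingivalis ATCC 33277 and S. mutans ATCC 25175 were grown overnight at 37°C in LB or BHI and diluted in the same medium. Serial peptide dilutions were mixed 1:1 with bacteria (final 5 × 10^4 CFU/mL) and incubated 37°C, 24 h. Ampicillin and magainin-2 were positive controls. Three independent repeats, mean ± SD.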

A short description of data set [2]: Degradation assay with resting cell suspensions. The note with it: resting cell suspension of Staphylococcus aureus ATCC 25923, pH 7. The format is in vitro ADME. An outline of the steps:
(§1)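 Resting-cell peptidase assay. Mid-exponential cultures (OD600 = 0.5) were pelleted at 10,000 g, 15 min, 4°C, washed twice and resuspended 20-fold concentrated in 10 mmol/L phosphate buffer, pH 7.0. Test peptide solution (400 μg/mL) was mixed 1:1 with cells (final 10^8 CFU/mL) and incubated at 37°C, sampled at 30 and 60 min (also 4 h for L. plantarum). Read-out was RP-HPLC peptide remaining versus a no-bacteria control; fragments were identified by LC-MS/MS.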

A short description of data set [3]: Degradation assay with resting cell suspensions. The note with it: pH 7. The format is in vitro ADME, Lactobacillus plantarum subsp. plantarum. The method in brief:
as §1

In data set [4] the test system is Staphylococcus aureus strain. The format is cell-based. The settings on record: aqueous peptide solution (10 μg/mL) heated at 100°C for 60 min, cooled 30 min.
A further data set concerns Staphylococcus aureus. The format is cell-based. The settings on record: S. aureus; LB at pH 3.7–8.7.

Converted amounts (≈) assume the structure as drawn. Where a SMILES comes first, the peptide text is derived from it. The star is where a group is joined. hSer(lactone) = O=C1OCC[C@@H]1N*

Turning to `CC1(C)S[C@@H]2[C@H](NC(=O)[C@H](N)c3ccccc3)C(=O)N2[C@H]1C(=O)O` [Ampicillin, ampicillin], the MIC in data set [1] fell in the range of 5 to 7.5 µg/mL (≈ 14.3 to 21.5 µM).

In the case of `CC[C@H](C)[C@H](NC(=O)[C@H](Cc1c[nH]c2ccccc12)NC(=O)[C@H](CCC(=O)O)NC(=O)[C@H](CCCCN)NC(=O)[C@@H](NC(=O)[C@H](CCCCN)NC(=O)[C@@H](N)CC(N)=O)C(C)C)C(=O)N[C@@H](CCCCN)C(=O)N[C@@H](Cc1ccc(O)cc1)C(=O)N[C@@H](CC(C)C)C(=O)N[C@@H](CCCCN)C(=O)N[C@@H](CO)C(=O)N[C@@H](CC(C)C)C(=O)N[C@@H](Cc1ccccc1)C(=O)N[C@@H](CO)C(=O)N[C@H]1CCOC1=O` [LPcin‐YK3] (H-NKVKEWIKYLKSLFS-{hSer(lactone)}), the results for the metabolised at 1 h, 200 μg/mL in data set [2] and in data set [3] were 10.8% and ~79.3%, respectively. Further, the “MIC against S. aureus strain under the conditions of heat treatment” value in data set [4] stood at 0.62 µg/mL. Also, the “MIC within the limits of pH (3.7–8.7) solutions” value against Staphylococcus aureus was found to be 0.62 μg/mL.

The values are drawn from article PMC7379261 (Journal of Peptide Science, 2020).
